# Measured values published in ChEMBL document CHEMBL1126752, “Synthesis and biological activity of cis-(3aR)-(-)-2,3,3a,4,5,9b-hexahydro- 3-propyl-1H-benz[e]indole-9-carboxamide: a potent and selective 5-HT1A receptor agonist with good oral availability” (J Med Chem, 1993).
# Calls of active or inactive are those of the source. The rule behind the calls is not given here.
# How the values were obtained:
# [1] = system: Rattus norvegicus; test: DOPA accumulation in corpus striatum of reserpinized rats following peroral administration at highest dose tested (50 umol/kg); Inactive; type: functional, organism-based
# [2] = system: Rattus norvegicus; test: DOPA accumulation in corpus striatum of reserpinized rats following subcutaneous administration at highest dose tested (50 umol/kg); Inactive; type: functional, organism-based
# [3] = system: Rattus norvegicus; test: DOPA accumulation in hemispheres of reserpinized rats following peroral administration at highest dose tested (50 umol/kg); Inactive; type: functional, organism-based
# [4] = system: Rattus norvegicus; test: DOPA accumulation in hemispheres of reserpinized rats following subcutaneous administration at highest dose tested (50 umol/kg); Inactive; type: functional, organism-based
# [5] = system: Rattus norvegicus; test: DOPA accumulation in limbic system of reserpinized rats following peroral administration at highest dose tested (50 umol/kg); Inactive; type: functional, organism-based
# [6] = system: Rattus norvegicus; test: DOPA accumulation in limbic system of reserpinized rats following subcutaneous administration at highest dose tested (50 umol/kg); Inactive; type: functional, organism-based
# [7] = species: Rattus norvegicus; test: Compound was tested for gross behavioral response in rats; full-blown 5-HT syndrome; type: functional, organism-based
# [8] = system: Rattus norvegicus; test: Oral availability obtained from blood plasma levels of the parent compound following 5 umol /kg intravenous and 40 umol /kg peroral administration; type: functional, organism-based
# Summary of the method: (§1)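 Male Sprague-Dawley rats (300 g) sampled from arterial catheters 24 h after surgery over 10-24 h. Dosing was 5 µmol/kg iv and 40 µmol/kg po, with oral rats fasted 18 h. Parent drug in blood measured by GC/MS after pH 11 dichloromethane extraction with internal standard, samples run in duplicate. Availability from po/iv AUC ratio (n = 4).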
# [9] = species: Rattus norvegicus; test: Compound was tested for gross behavioral response in rats; partial 5-HT syndrome; type: functional, organism-based
# [10] = target: T1, 5-hydroxytryptamine receptor 1A (Homo sapiens, UniProt P08908); test: Binding affinity against [3H]8-OH-DPAT-labeled 5-hydroxytryptamine 1A receptor sites in cloned CHO cells; type: cell-based
# T1 sequence (P08908 whole entry): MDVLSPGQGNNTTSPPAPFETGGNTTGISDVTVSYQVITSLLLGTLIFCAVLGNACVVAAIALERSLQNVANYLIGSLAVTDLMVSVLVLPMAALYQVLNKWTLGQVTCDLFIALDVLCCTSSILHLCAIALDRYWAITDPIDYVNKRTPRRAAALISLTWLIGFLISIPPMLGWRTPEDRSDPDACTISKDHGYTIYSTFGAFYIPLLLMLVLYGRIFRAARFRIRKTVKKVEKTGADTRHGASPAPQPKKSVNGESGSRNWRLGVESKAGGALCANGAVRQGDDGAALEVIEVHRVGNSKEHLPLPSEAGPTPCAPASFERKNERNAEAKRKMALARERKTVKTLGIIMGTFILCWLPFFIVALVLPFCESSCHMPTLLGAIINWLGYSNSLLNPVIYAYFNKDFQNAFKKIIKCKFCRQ
# Summary of the method: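 Competition binding against [3H]-8-OH-DPAT (85 Ci/mmol, 1.2 nM) using 11 dilutions of test compound. Receptor was cloned mammalian 5-HT1A expressed in CHO-K1 cells. IC50 from a one-site nonlinear least-squares fit, converted to Ki by Cheng-Prusoff. Ki reported ±SEM.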
# [11] = system: Mus musculus; test: Swimming activity of the treated mice/control mice at 12 umol/kg, sc; type: functional
# [12] = system: Mus musculus; test: Swimming activity of the treated mice/control mice at 39 umol/kg, sc (p < 0.05); type: functional
# [13] = Half-life time in rats; type: ADME, organism-based; conditions: rat, in vivo
# Summary of the method: (§2)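 Male Sprague-Dawley rats (300 g) with arterial catheters, sampled from 24 h after surgery for 10-24 h; oral groups starved 18 h with free water. Blood levels measured by GC/MS with internal standard, samples run in duplicate. Availability from po vs iv AUC (n = 4), dosed 1 μmol/kg iv and 20 μmol/kg po.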
# [14] = system: Felis catus; test: Maximum decrease in blood pressure observed following 1 mg/kg dose in anesthetized cat; type: functional; design: unit not given here
# Summary of the method: (§3)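 Adult cats (2.5-4.0 kg) anesthetized with ketamine 11 mg/kg im then chloralose 80 mg/kg iv. Animals paralyzed with gallamine, ventilated, and kept at 37-38 °C. Blood pressure recorded via femoral artery. Sympathetic activity quantified by cumulative integration. Increasing doses given iv cumulatively at 20-min intervals.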
# [15] = system: Felis catus; test: Maximum decrease in sympathetic nerve discharge in anesthetized cat; type: functional
# Summary of the method: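 Cats (2.5-4.0 kg) anesthetized with ketamine 11 mg/kg im then chloralose 80 mg/kg iv, paralyzed with gallamine and ventilated, rectal temperature kept at 37-38 °C. Increasing iv doses given cumulatively at 20-min intervals; sympathetic activity quantified by cumulative integration and expressed as percent of control.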
# [16] = system: Felis catus; test: Percent arterial blood pressure at sympathetic nerve discharge in anesthetized cat; type: functional; summary of the method: as §3
# [17] = system: Felis catus; test: Inhibition of sympathetic nerve discharge (SND) in anesthetized cat; type: functional; summary of the method: as §3
# [18] = system: Mus musculus; test: Swimming activity of the treated mice/control mice at 1.2 umol/kg, sc; type: functional
# [19] = system: Mus musculus; test: Swimming activity of the treated mice/control mice at 12 umol/kg, sc (p < 0.001); type: functional
# [20] = system: Mus musculus; test: Swimming activity of the treated mice/control mice at 4.0 umol/kg, sc (p < 0.001); type: functional
# [21] = system: Mus musculus; test: Swimming activity of the treated mice/control mice at 41 umol/kg, sc (p < 0.001); type: functional
# [22] = system: Rattus norvegicus; test: In vivo motor activity at 0.2 umol/kg (sc) in male rats expressed as accumulated counts/30 min (p < 0.05); type: functional
# [23] = system: Rattus norvegicus; test: 5-HTP accumulation in corpus striatum of reserpinized rats following peroral administration; type: functional; conditions: po
# [24] = system: Rattus norvegicus; test: 5-HTP accumulation in corpus striatum of reserpinized rats following subcutaneous administration; type: functional; conditions: sc
# [25] = species: Rattus norvegicus; test: Inhibition of 5-HT1A cell firing in rats; type: functional
# Summary of the method: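 Male Sprague-Dawley rats (280-330 g) under chloral hydrate anesthesia (400 mg/kg ip), drug given iv via femoral vein in distilled water. Dorsal raphe serotonergic neurons recorded extracellularly and confirmed histologically by dye deposit. Firing rate followed by integrated ratemeter.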
# [26] = system: Rattus norvegicus; test: 5-HTP accumulation in hemispheres of reserpinized rats following peroral administration; type: functional; conditions: po
# [27] = system: Rattus norvegicus; test: 5-HTP accumulation in hemispheres of reserpinized rats following subcutaneous administration; type: functional; conditions: sc
# [28] = system: Rattus norvegicus; test: 5-HTP accumulation in limbic system of reserpinized rats following peroral administration; type: functional; conditions: po
# [29] = system: Rattus norvegicus; test: 5-HTP accumulation in limbic system of reserpinized rats following subcutaneous administration; type: functional; conditions: sc
# [30] = system: Rattus norvegicus; test: In vivo motor activity at 61 umol/kg (po) in male rats expressed as accumulated counts/30 min (p < 0.001); type: functional
# [31] = system: Rattus norvegicus; test: Oral availability obtained from blood plasma levels of the parent compound following 1 uMol /kg intravenous and 20 umol /kg peroral administration; type: functional, organism-based; summary of the method: as §2
# [32] = system: Mus musculus; test: Effect on hypothermia in mice following peroral administration; conditions: po
# [33] = system: Mus musculus; test: Effect on hypothermia in mice following subcutaneous administration; conditions: sc
# [34] = system: Rattus norvegicus; test: In vivo motor activity at 10 umol/kg (po) in male rats expressed as accumulated counts/30 min (p < 0.05)
# [35] = Half-life in rats; type: ADME, organism-based; conditions: rat, in vivo; summary of the method: as §1
# [36] = system: Mus musculus; test: Swimming activity of the treated mice/control mice at 39 umol/kg, sc; type: functional
# [37] = system: Mus musculus; test: Swimming activity of the treated mice/control mice at 3.9 umol/kg, sc; type: functional
# [38] = system: Rattus norvegicus; test: In vivo motor activity at 12.5 umol/kg (sc) in male rats expressed as accumulated counts/30 min (p < 0.001); type: functional
SMILES,NA [2],NA [4],NA [6],Response [7],bioavailability [8] [%],ED50 [2],ED50 [4],ED50 [6],Response [9],Ki [10] [nM],Max decrease [14],Max decrease [15],BP [16] [%],ED50 [17] [µmol/kg],Swimming activity [19],ED50 [24] [µmol/kg],ED50 [25] [µmol/kg],ED50 [27] [µmol/kg],ED50 [29] [µmol/kg],ED50 [32] [µmol/kg],also measured
CCCN1CC[C@H]2c3c(cccc3C(N)=O)CC[C@H]21 (stereo in doubt; (-)-3a),inactive,inactive,inactive,Active,46,–,–,–,–,–,–,–,–,–,–,–,–,–,–,–,NA [1]: inactive; NA [3]: inactive; NA [5]: inactive
CCCN1CC[C@H]2c3c(cccc3C(N)=O)CC[C@H]21 (stereo in doubt; (-)-3b) [listing 1 of 2 here],–,–,–,–,–,inactive,inactive,inactive,Partially active,–,–,–,–,–,–,–,–,–,–,–,–
CCCN1CC[C@H]2c3c(cccc3C(N)=O)CC[C@H]21 (stereo in doubt; (-)-3b) [listing 2 of 2 here],–,–,–,–,–,–,–,–,–,28,–,–,–,–,–,–,–,–,–,–,Swimming activity [11]: 0.7; Swimming activity [12]: 1.7
CCCN(CCC)C1CCc2cccc(O)c2C1 (racemic) [8-OH-DPAT],–,–,–,Active,–,inactive,inactive,inactive,–,–,57,2,66,0.03,4.6 T/C,0.052,0.006,0.063,0.052,30,half-life [13]: 1 h; Swimming activity [18]: 0.9 T/C; Swimming activity [20]: 6.7 T/C; Swimming activity [21]: 3.4 T/C; Accumulated counts/30 min [22]: 66; ED50 [23]: 7.9 µmol/kg; ED50 [26]: 7.6 µmol/kg; ED50 [28]: 3 µmol/kg; ED50 [1]: inactive; ED50 [3]: inactive; ED50 [5]: inactive; Accumulated counts/30 min [30]: 883; bioavailability [31]: 2.4%; ED50 [33]: 3 µmol/kg; Accumulated counts/30 min [34]: 17
CCCN1CCC2c3c(cccc3C(N)=O)CCC21 (racemic),inactive,inactive,inactive,–,70,–,–,–,Partially active,2.9,63,33,82,0.1,6.6,0.95,0.009,1.25,0.93,28,half-life [35]: 1.5 h; Swimming activity [36]: 2.9; Swimming activity [37]: 1.2; Accumulated counts/30 min [38]: 88; ED50 [33]: 3.8 µmol/kg
